Reference: ChEMBL document CHEMBL2311397, “Design and synthesis of cyclopropylamide analogues of combretastatin-A4 as novel microtubule-stabilizing agents” (J Med Chem, 2013)
Activity calls are given as the source filed them. No cut-off for these calls is given here.

Key:
A549 [1] = experiment: Resistance index, ratio of IC50 for paclitaxel-resistant human A549 cells to IC50 for paclitaxel-sensitive human A549 cells; type: functional
Method in brief: (§1)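 Log-phase cells (40000–50000 cells/mL) grown in DMEM with 10% fetal calf serum (5% CO2, 37 °C) and exposed 48 h to five concentrations, 3–5 replicates. Read-out was MTT with absorbance at 570 nm; IC50 reported as mean ± SD of three independent experiments. Resistant A549 and HeLa sublines were made by stepwise paclitaxel selection; resistance index = IC50(resistant)/IC50(sensitive).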

A549 [2] = experiment: Cytotoxicity against human A549 cells after 48 hrs by MTT assay; type: functional, cell-based; details: Homo sapiens, A549, 48 h; method in brief: as §1
A549 [3] = experiment: Antimitotic activity against human A549 cells assessed as cell mitotic arrest at 1 uM after 22 hrs by DAPI/FITC staining-based laser fluorescence confocal microscopic analysis (reference value: 1.1 %); type: functional
HeLa [4] = experiment: Cytotoxicity against human HeLa cells after 48 hrs by MTT assay; type: functional, cell-based; details: Homo sapiens, HeLa, 48 h; method in brief: as §1
HeLa [5] = experiment: Cytotoxicity against paclitaxel-resistant human HeLa cells after 48 hrs by MTT assay; type: functional, cell-based; method in brief: as §1
A549 [6] = experiment: Effect on microtubule dynamics in human A549 cells at 5 to 10 uM after 22 hrs by DAPI/FITC staining-based laser fluorescence confocal microscopic analysis; type: functional, cell-based
Method in brief: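 Confocal imaging of A549 cells exposed for 22 h to compound or vehicle (0.2% DMSO final), added at 70% confluency after overnight growth. Fixation followed by 0.5% Triton X-100 permeabilization and 10% goat serum blocking; tubulin stained with FITC anti-α-tubulin (1:100, 2 h, 37 °C), nuclei counterstained with DAPI. Wide-field images taken at 10–15 random slide locations.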

A549 [7] = experiment: Induction of apoptosis in human A549 cells early apoptotic cells at 10 uM after 24 hrs by annexin V-FITC/propidium iodide staining-based flow cytometry (reference value: 0.73 %); type: functional
A549 [8] = experiment: Induction of apoptosis in human A549 cells assessed as necrotic cells at 5 uM after 24 hrs by annexin V-FITC/propidium iodide staining-based flow cytometry (reference value: 2.76%); type: functional
HeLa [9] = experiment: Resistance index, ratio of IC50 for paclitaxel-resistant human HeLa cells to IC50 for paclitaxel-sensitive human HeLa cells; type: functional; method in brief: as §1
A549 [10] = experiment: Induction of apoptosis in human A549 cells assessed as late apoptotic cells at 10 uM after 24 hrs by annexin V-FITC/propidium iodide staining-based flow cytometry (reference value: 1.02%); type: functional
A549 [11] = experiment: Cell cycle arrest in human A549 cells assessed as accumulation at G1 phase at 1 uM after 24 hrs by propidium iodide staining-based flow cytometry (reference value: 87.56 %); type: functional
A549 [12] = experiment: Cell cycle arrest in human A549 cells assessed as accumulation at S phase at 5 uM after 24 hrs by propidium iodide staining-based flow cytometry (reference value: 9.12 %); type: functional
A549 [13] = experiment: Cell cycle arrest in human A549 cells assessed as accumulation at G2/M phase after 24 hrs by propidium iodide staining-based flow cytometry; type: functional
Mus musculus = experiment: Toxicity in human A549 cells xenografted BALB/c nude mouse assessed as change in body weight at 100 to 500 mg/kg, ig; type: organism-based; design: dose 100-500 mg/kg, route intragastric; details: in vivo, po
Method in brief: (§2)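 Male BALB/c nude mice, 5 weeks old (18–20 g), implanted subcutaneously in the right armpit with A549 tumor fragments (3 mm3). On day 13, at 100–200 mm3, daily intragastric dosing began: 100 or 500 mg/kg test compound, or 30 mg/kg paclitaxel, in Tween-80 diluted with saline. Vehicle given ip. Tumor volume and body weight followed; n = 6; inhibition rate at day 16.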

[14] = Cytotoxicity against human QGY cells after 48 hrs by MTT assay; type: functional, cell-based; details: Homo sapiens, QGY, 48 h; method in brief: as §1
A549 [15] = experiment: Cell cycle arrest in human A549 cells assessed as accumulation at S phase at 0.1 uM after 24 hrs by propidium iodide staining-based flow cytometry (reference value: 9.12 %); type: functional
Tubulin (Homo sapiens) = Tubulin (Homo sapiens) (UniProt P68371+Q9H4B7+P0DPH7+P68366+Q13509+Q71U36+P04350+Q3ZCM7+P07437+P68363+Q9BQE3+Q6PEY2+Q13885+Q9BVA1+Q9BUF5); experiment: Activation of tubulin (unknown origin) polymerization at 10 uM; type: protein-complex assay
Method in brief: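 Purified brain tubulin (kit), final 3.0 mg/mL, in 80.0 mM PIPES sesquisodium pH 6.9, 2.0 mM MgCl2, 0.5 mM EGTA, 1 mM GTP, 10.2% glycerol; components prewarmed to 37 °C, reaction started by adding tubulin. A340 read each minute for 1 h. Single-point % stimulation used 10 μM compound; EC50 from 3.75, 7.5, 15, 30, 60 μM.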

A549 [16] = experiment: Antitumor activity against human A549 cells xenografted in ig dosed BALB/c nude mouse assessed as tumor growth inhibition measured on day 16; type: functional, organism-based; method in brief: as §2
A549 [17] = experiment: Induction of apoptosis in human A549 cells assessed as necrotic cells at 1 uM after 24 hrs by annexin V-FITC/propidium iodide staining-based flow cytometry (reference value: 2.76%); type: functional
A549 [18] = experiment: Induction of apoptosis in human A549 cells assessed as late apoptotic cells at 1 uM after 24 hrs by annexin V-FITC/propidium iodide staining-based flow cytometry (reference value: 1.02%); type: functional
A549 [19] = experiment: Induction of apoptosis in human A549 cells assessed as early apoptotic cells at 1 uM after 24 hrs by annexin V-FITC/propidium iodide staining-based flow cytometry (reference value: 0.73 %); type: functional

Activity (Tubulin (Homo sapiens)): 24.3%
Structure (SMILES): COc1cc([C@@H]2C[C@]2(CO)C(=O)Nc2ccccc2Cl)cc(OC)c1OC
Ratio IC50 (A549 [1]): 1.2 | IC50 (A549 [2]): 4.4 µM | Activity (A549 [3]): 37.4% | IC50 (HeLa [4]): 8.1 µM | IC50 (HeLa [5]): 10.7 µM | Activity (A549 [6]): Active | Activity (A549 [7]): 55.23% | Activity (A549 [8]): 2.04% | Ratio IC50 (HeLa [9]): 1.3 | Activity (A549 [10]): 2.99% | Activity (A549 [11]): 38.41% | Activity (A549 [12]): 10.81% | Activity (A549 [13]): Dose-dependent effect | Activity (Mus musculus): Non-toxic | IC50 [14]: 15.7 µM | Activity (A549 [15]): 9.54% | TGI (A549 [16]): Dose-dependent effect | Activity (A549 [17]): 1.46% | Activity (A549 [18]): 2.82% | Activity (A549 [19]): 15.57%
